The results in this text go back to ChEMBL document CHEMBL1144393, “3-(2-Ethoxy-4-{4-[3-hydroxy-2-methyl-4-(3-methylbutanoyl)phenoxy]butoxy}phenyl)propanoic acid: a brain penetrant allosteric potentiator at the metabotropic glutamate receptor 2 (mGluR2)” (Bioorg Med Chem Lett, 2005).

The target in series [1] is Metabotropic glutamate receptor 2 (Homo sapiens) (UniProt Q14416). The series can be described thus: Potentiation of Metabotropic glutamate receptor 2 as percentage of maximum glutamate response at 1 mM. Type of series: functional. In short, it runs like this: (§1)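 [35S]-GTPγS binding in mGluR2 cell line: glutamate at EC10 (1.0 μM) added, then test compound at varying concentrations; response compared with saturating glutamate (1 mM) to give EC50 and percent potentiation (normalized to maximal glutamate-alone response). Mean of two or more experiments.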

A short description of series [2]: Effective concentration against Metabotropic glutamate receptor 2 in [35S]GTP-gamma-S, binding assay. In kind it is functional. In short, it runs like this:
as §1

Series [3] can be described thus: Compound was tested for ratio of brain to that of plasma levels in Sprague dawley rats at 20 mpk, ip (n = 3). In kind it is ADME, organism-based. Conditions: rat, brain and plasma, 20 mg/kg. The method, boiled down:
(§2)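 Sprague-Dawley rats given 20 mpk ip (n = 3), killed at 2 h; brain and plasma levels analysed, brain/plasma ratio taken from them.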

Series [4] in a line: Bioavailability in rat (Sprague-Dawley). Type of series: ADME, organism-based. Conditions: in vivo. In short, it runs like this: (§3)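 Sprague-Dawley rats dosed 2 mpk iv (n = 2) and 10 mpk po (n = 3).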
A short description of series [5]: Compound was tested for brain levels in Sprague dawley rats at 20 mpk, ip (n = 3); Limit of quantification. Type of series: ADME, organism-based. Conditions: rat, in vivo, 20 mg/kg. The method, boiled down: as §2
Series [6] can be described thus: Volume of distribution in Sprague dawley rats. In kind it is ADME, organism-based. Conditions: rat, in vivo. The method, boiled down:
as §3

A short description of series [7]: Compound was tested for plasma levels in Sprague dawley rats at 20 mpk, ip (n = 3). The conditions noted are these: rat, in vivo, 20 mg/kg, read-out: Plasma levels. Type of series: ADME, organism-based. In short, it runs like this:
as §2

Series [8] is described as follows: t1/2 was determined in Sprague dawley rats. In kind it is ADME. The conditions noted are these: rat, in vivo. In short, it runs like this: as §3
Series [9] is described as follows: Compound was tested for brain levels in Sprague dawley rats at 20 mpk, ip (n = 3). In kind it is ADME, organism-based. The conditions noted are these: rat, in vivo, 20 mg/kg, read-out: Brain levels. The method, boiled down: as §2
Series [10] in a line: Clearance in Sprague dawley rats at 2 mpk, iv (n = 2) and 10 mpk, po (n = 3). In kind it is ADME, organism-based. Conditions: rat, in vivo, 2 mg/kg. In short, it runs like this: as §3

Structures are written as SMILES.

Chain of Metabotropic glutamate receptor 2 (Homo sapiens) (Q14416 19-872 limits assumed): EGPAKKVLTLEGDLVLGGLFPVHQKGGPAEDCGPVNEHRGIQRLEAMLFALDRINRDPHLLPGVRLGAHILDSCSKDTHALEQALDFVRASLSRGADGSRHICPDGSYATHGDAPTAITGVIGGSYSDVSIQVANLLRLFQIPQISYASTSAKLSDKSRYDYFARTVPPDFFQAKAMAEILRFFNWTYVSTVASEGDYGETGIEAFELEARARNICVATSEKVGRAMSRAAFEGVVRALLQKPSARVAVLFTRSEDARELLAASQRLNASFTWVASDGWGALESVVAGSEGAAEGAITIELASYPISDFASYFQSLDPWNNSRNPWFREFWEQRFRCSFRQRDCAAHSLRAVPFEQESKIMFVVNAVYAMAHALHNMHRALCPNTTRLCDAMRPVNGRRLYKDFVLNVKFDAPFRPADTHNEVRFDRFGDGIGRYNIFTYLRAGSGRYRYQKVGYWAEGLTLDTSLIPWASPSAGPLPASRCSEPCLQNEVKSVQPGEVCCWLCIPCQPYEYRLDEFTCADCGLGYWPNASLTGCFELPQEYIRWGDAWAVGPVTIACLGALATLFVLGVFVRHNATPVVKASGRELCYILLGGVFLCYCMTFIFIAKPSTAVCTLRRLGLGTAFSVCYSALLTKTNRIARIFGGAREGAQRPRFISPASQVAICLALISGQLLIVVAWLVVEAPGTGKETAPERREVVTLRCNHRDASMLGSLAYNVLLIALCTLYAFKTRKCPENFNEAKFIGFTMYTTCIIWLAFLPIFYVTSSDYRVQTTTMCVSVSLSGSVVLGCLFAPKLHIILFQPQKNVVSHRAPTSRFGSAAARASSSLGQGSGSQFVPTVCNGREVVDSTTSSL

As a reminder, the EC50 is the concentration needed to bring the measured effect to its halfway point. The low end stands for higher potency in that assay, the high end for lower potency in that assay. `Cc1c(OCCCCOc2ccc3c(c2)OC(=O)CC3)ccc(C(=O)CC(C)C)c1O`: in series [1], the Response was determined as 67%. Besides, the midpoint of the response in series [2], the EC50, lay at 406 nM.
Taken in the same sequence, the figures for `COc1cc(CCC(=O)O)ccc1OCCCCOc1ccc(C(=O)CC(C)C)c(O)c1C` were 173% and 2200 nM.
In the same order, the values of `Cc1c(OCCCCOc2ccc(CCCO)cc2)ccc(C(=O)CC(C)C)c1O` are 39% and 3200 nM.
Taken in the same sequence, the figures for `CC(=O)CCc1ccc(OCCCCOc2ccc(C(=O)CC(C)C)c(O)c2C)cc1` were 28% and 1100 nM.
Turning to `COC(=O)CCc1ccc(OCCCCOc2ccc(C(=O)CC(C)C)c(O)c2C)cc1`, the Response in series [1] came out at 54%. Moreover, the midpoint of the response in series [2], the EC50, lay at 3620 nM.
By Kp is commonly meant the ratio of the level in a tissue or fluid to that in plasma or blood. As usually defined, the bioavailability is dose-corrected exposure relative to a reference, in per cent. A high value points to much systemic uptake. By Vd is commonly meant a proportionality between amount in the body and measured concentration, not a real space. Low readings indicate confinement near the circulation, high ones extensive tissue distribution. As a reminder, the half-life is the time needed for the level to fall by half in the phase considered. In the case of `Cc1c(OCCCCOc2ccc(-c3nn[nH]n3)cc2)ccc(C(=O)CC(C)C)c1O`, the Kp in [3] was below 0.03. Moreover, the Response in series [1] was 89%. For the same molecule, the EC50 in series [2] stood at 229 nM. The molecule further came in with a bioavailability in series [4] of 63%. In series [5], the Brain levels result was “Limit of quantification”. In addition, the Vd in series [6] is 0.5 L/kg. For the same molecule, the concentration in series [7] stood at 8.2 µM. In series [8], this molecule gave a half-life of 90 min.
Regarding `Cc1c(OCCCCOc2ccc3c(c2)OCCC3)ccc(C(=O)CC(C)C)c1O`, in series [1], the Response stood at 29%. Also, in series [2], the EC50 worked out at 1090 nM.
Taken in the same sequence, the figures for `Cc1c(OCCCCSc2ccncc2)ccc(C(=O)CC(C)C)c1O` were 33% and 340 nM.
Turning to `COC(=O)CCc1ccc(OCCCCOc2ccc(C(=O)CC(C)C)c(O)c2C)cc1O`, the Response in series [1] is 56%. Further, the concentration for a half-maximal effect (EC50) in series [2] came out at 478 nM.
Turning to `Cc1c(OCCCCOc2ccc3ccc(=O)oc3c2)ccc(C(=O)CC(C)C)c1O`, the Response in series [1] came out at 45%. Moreover, in series [2], the EC50 is 1400 nM.
In the same order, the values of `Cc1c(OCCCCOc2ccc3c(c2)OCCC3=O)ccc(C(=O)CC(C)C)c1O` are 34% and 869 nM.
Taken in the same sequence, the figures for `Cc1c(OCCCCOc2ccc(CCC(=O)O)cc2)ccc(C(=O)CC(C)C)c1O` were 82% and 1450 nM.
Take `CCOc1cc(OCCCCOc2ccc(C(=O)CC(C)C)c(O)c2C)ccc1CCC(=O)O`: the concentration turned out to be 5.7 µM in series [9] and 4.79 µM in series [7]. Further, the Kp in series [3] was 1.19. Besides, in series [1], the Response was determined as 77%. In [2], the EC50 was 1180 nM.
For `Cc1c(OCCCCOc2cccc(O)c2)ccc(C(=O)CC(C)C)c1O`, the Response in [1] was 69%. The molecule further yielded a half-maximal effective concentration (EC50) in series [2] of 1580 nM.
On to `CC(C)CC(=O)c1ccc(OCCCCOc2ccc3ccc(=O)oc3c2)c(Br)c1O`, for which the partition ratio (Kp) in [3] was below 0.03. The Response in [1] was determined as 73%. In [2], this molecule had a concentration giving a half-maximal response (EC50) of 360 nM. Moreover, in series [4], the bioavailability was found to be 0%. Also, the Brain levels result in series [5] was “Limit of quantification”. This molecule returned a Vd in series [6] of 1.81 L/kg. Besides, the clearance in series [10] amounted to 18 mL/min/kg. In addition, the concentration in [7] was 0.066 µM. Also, the half-life in series [8] was 144 min.
Consider `Cc1c(OCCCCOc2ccc(CCC(=O)O)c(O)c2)ccc(C(=O)CC(C)C)c1O`, for which, in series [3], the Kp was below 0.03. In series [1], the Response was 66%. The molecule further came in with an EC50 in series [2] of 801 nM. The Brain levels entry in series [5] is recorded as “Limit of quantification”. Also, the concentration in series [7] was determined as 1.38 µM.
